Screening results (PubChem BioAssay)
Mdm2 MdmX PPI – human Mdm2/MdmX binding inhibition; O15151+Q00987; SaOS-2 split-luciferase Mdm2/MdmX complementation, luminescence; inhibition, % at 8 µM; 330,000 tested, 3% active;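 active means inhibition of at least 50% at 8 µM in the primary screen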
Target sequence (O15151 whole entry, looked up): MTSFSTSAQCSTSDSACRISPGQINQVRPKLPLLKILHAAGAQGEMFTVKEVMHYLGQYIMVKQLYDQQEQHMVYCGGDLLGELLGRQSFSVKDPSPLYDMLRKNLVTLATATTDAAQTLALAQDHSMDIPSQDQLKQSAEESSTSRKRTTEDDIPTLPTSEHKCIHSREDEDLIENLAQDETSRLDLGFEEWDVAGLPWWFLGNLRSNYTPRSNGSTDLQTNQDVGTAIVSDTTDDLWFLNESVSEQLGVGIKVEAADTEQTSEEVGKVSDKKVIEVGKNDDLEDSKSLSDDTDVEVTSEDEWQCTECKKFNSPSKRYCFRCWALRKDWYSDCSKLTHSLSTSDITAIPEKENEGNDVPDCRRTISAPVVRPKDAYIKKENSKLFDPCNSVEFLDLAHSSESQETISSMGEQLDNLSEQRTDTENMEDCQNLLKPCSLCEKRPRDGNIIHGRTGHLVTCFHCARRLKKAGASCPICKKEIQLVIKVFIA
Target sequence (Q00987 whole entry, looked up): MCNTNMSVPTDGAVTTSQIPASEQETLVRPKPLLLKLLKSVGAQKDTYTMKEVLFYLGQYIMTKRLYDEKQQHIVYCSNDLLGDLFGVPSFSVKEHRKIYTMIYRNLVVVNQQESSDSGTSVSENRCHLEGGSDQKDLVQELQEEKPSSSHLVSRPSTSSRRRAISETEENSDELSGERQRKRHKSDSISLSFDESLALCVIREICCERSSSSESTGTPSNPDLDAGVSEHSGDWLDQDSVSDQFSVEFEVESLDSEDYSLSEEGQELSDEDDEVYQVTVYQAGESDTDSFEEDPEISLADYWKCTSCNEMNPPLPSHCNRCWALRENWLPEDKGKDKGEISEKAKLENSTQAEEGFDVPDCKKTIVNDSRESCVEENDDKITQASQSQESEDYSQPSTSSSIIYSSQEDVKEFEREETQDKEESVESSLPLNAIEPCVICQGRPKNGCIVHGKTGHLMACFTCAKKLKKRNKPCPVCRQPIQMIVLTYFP
SKKanGAS inh – SKKanGAS growth inhibition | inhibition, % at 7.5 µM | 300,000 tested, 1.3% active | AID 1662 | S. pyogenes SKKanGAS, kanamycin growth, BacTiter-Glo, 6 h;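 active means mean replicate score, as percent of positive control median, at least 50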;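 further: strain carries kanamycin resistance gene driven by streptokinase promoter and grows in 40 µg/ml kanamycin; loss of luminescence reflects streptokinase promoter inhibition or plain growth inhibition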
Beta apoptosis – blocks beta cell apoptosis. INS-1E cytokine-induced death, ATP luminescence, 48 h; percent of positive-control rescue, neutral wells zero. protection from apoptosis, % (no concentration beside the values). 300,000 tested, 0.8% active. AID 435005;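 active means Every replicate reaches about 75%, or at least half do and their mean reaches it too, limit read from the data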;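 further: higher means more ATP so stronger rescue from cytokine killing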
T cruzi repl – T. cruzi replication inhibition; T. cruzi beta-gal in NIH3T3, luminescence, 90 h; inhibition, % (concentration not given with the values); 300,000 tested, 1.4% active; AID 1885;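 active means mean inhibition across valid replicates above about 55%, limit read from the data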;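 further: signal also drops with host cell toxicity which is not excluded here; higher percent means less beta-gal luminescence so fewer parasites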
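compound dosing = single 50 nL compound addition per well in DMSO | material = NIH/3T3 host cells with β-galactosidase reporter T. cruzi | input = 5,000 host fibroblasts per well | timing = ≥90 h infection period, 3 h prior cell attachment | read-out basis = percent inhibition of parasite-derived β-gal signal | detection = GalScreen β-gal luminescence, detergent lysis, 60 min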
CSC inhib – cancer stem cell inhibition | cancer stem cell-like cells viability, luminescence | AID 2717 | 300,000 tested, 1.1% active | inhibition, % at 7.5 µM; in the data active means inhibition above about 75%; tested in HMLE shEcad cells
Lmaj promast – reduces viability of Leishmania major promastigotes | resazurin fluorescence viability | inhibition, % at 10 µM | 200,000 tested, 9% active; in the data active means inhibition above about 50%;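 further: promastigotes grown with compound for 44 hours at 28 °C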
Hits are given with their value; 0 = inactive; - = no result given. Compounds with a hit are over-represented: about 9.4% of the library has one in this group of screens.

SMILES | Mdm2 MdmX PPI | SKKanGAS inh | Beta apoptosis | T cruzi repl | CSC inhib | Lmaj promast
O=C(Nc1nc2c(F)cc(F)cc2s1)c1ccc([N+](=O)[O-])o1 | 0 | 0 | 0 | 0 | 96 | -
CCc1ccc(C(=O)N2CCC(c3nc4ccccc4s3)CC2)cc1 | 0 | 0 | 0 | 0 | 0 | 87
O=C1c2ccccc2NC(c2ccc(Cl)cc2Cl)N1Cc1ccccc1 (stereo not given) | 0 | 0 | 0 | 0 | 0 | 82
CCOC(=O)CSc1nnc(Cn2nnc3ccccc32)n1-c1ccc(F)cc1 | 0 | 0 | 0 | 0 | 0 | -
Cc1cccc(-n2cc(CN(C)Cc3nccn3C)c(-c3cccc(F)c3)n2)c1 | 0 | 0 | 0 | 65 | 103 | 0
COc1ccc(N2CCN(C(CNS(=O)(=O)c3cc(F)ccc3F)c3cccnc3)CC2)cc1 (stereo not given) | 0 | 0 | 0 | 70 | 0 | 99
CCn1c(=O)n(CC)c2cc(NS(=O)(=O)c3ccccc3)ccc21 | 0 | 0 | 0 | 0 | 0 | -
C/C(=N\Nc1nc2ccccc2s1)c1cccs1 | 0 | 50 | 0 | 0 | 0 | 0
COc1ccc(N(CC(=O)NCCSc2ccc(C)cc2)S(=O)(=O)c2ccccc2)c(OC)c1 | 0 | 0 | 0 | 0 | - | -
CN(CCO)c1cc(NCCCN2CCC(Cc3ccccc3)CC2)c2nonc2c1[N+](=O)[O-] | 0 | 0 | 0 | 65 | 0 | 0
COc1ccc(-c2nc(Cn3c(SCc4cccc(F)c4)nc4ccncc43)c(C)o2)cc1OC | 0 | 0 | 0 | 0 | 82.4 | 0
O=C(CC(=O)c1ccccc1O)c1ccc(F)cc1 | 0 | 0 | 0 | 0 | 0 | 97.4
N#Cc1cc2c(nc1SCC(=O)Nc1sc3c(c1C#N)CCC3)CCCC2 | 0 | 0 | 0 | 0 | 0 | 55
Cc1cc(NC(=O)CSc2nc3cc(Cl)ccc3o2)no1 | 0 | 0 | 0 | 0 | - | -
CCCc1ccccc1OCCNS(=O)(=O)c1cc2c(cc1C)OCC(=O)N2 | 0 | 0 | 0 | 0 | 0 | -
Cc1nc2c(C(=O)NCc3cccs3)cnn2c(C)c1Cc1ccccc1 | 0 | 0 | 0 | 0 | 0 | 54.4
Cc1c(OCC(=O)N(C)c2ccccc2)ccc2c3c(c(=O)oc12)CCC3 | 0 | 0 | 0 | 0 | - | -
Cc1ccc(C(=O)Nc2cccc(C(F)(F)F)c2)cc1Nc1ncnc2nc[nH]c12 | 0 | 0 | 0 | 0 | 0 | -
C=CCOC(=O)C1=C(C)Nc2nnnn2C1c1cc(OC)ccc1OC (stereo not given) | 0 | 0 | 0 | 0 | 0 | 0
O=C1Cc2ccccc2Sc2c(OCCN3CCCCC3)cccc21 | 0 | 0 | 0 | 0 | 0 | 100
COc1ccc(C2OCC3(CO2)SC(N)=NC3=O)cc1 (stereo not given) | 0 | 0 | 0 | 0 | 0 | 0
COCCCn1c(SC(C)C(=O)NC2CC2)nc2ccccc2c1=O (stereo not given) | 0 | 0 | 0 | 0 | 0 | -
CCCS(=O)(=O)c1nnnn1-c1cccc(OC)c1 | - | 0 | 0 | 0 | - | 100.1
Cc1ccc(N2C(=O)Nc3ccccc3C2(O)C(=O)N2CCN(c3ccccn3)CC2)cc1C (stereo not given) | 0 | 0 | 0 | 0 | 0 | 0
CCCOc1c(Br)cc(C2C3=C(CCCC3=O)N(CC)C3=C2C(=O)CCC3)cc1OC | 0 | 0 | - | 0 | 0 | 0
SMILES | Mdm2 MdmX PPI | SKKanGAS inh | Beta apoptosis | T cruzi repl | CSC inhib | Lmaj promast
Oc1ccccc1/C=N/NC(=S)NC1CC2CC1C1C=CCC21 (stereo not given) | 0 | 93.2 | 0 | 0 | 99.6 | -
O=C(NC1CCCC1)C1CCCN1C(=O)Oc1ccccc1 (stereo not given) | 0 | 0 | 0 | 0 | 0 | 0
CC1(c2nnc(-c3ccncc3)o2)CC(c2ccccc2)=NO1 (stereo not given) | 0 | 0 | 0 | 0 | 0 | -
Cc1cccc(C)c1OCC(O)Cn1c2ccccc2c2ccccc21 (stereo not given) | 0 | 88 | 0 | 0 | 0 | 0
COC(=O)N/N=C/c1cn(Cc2ccccc2Cl)c2ccccc12 | 0 | 0 | 0 | 0 | 0 | 75
CC(C)=CC(=O)OCC(=O)NC1CCCc2ccccc21 (stereo not given) | 0 | 0 | 0 | 0 | 0 | 0
Cc1cccc(Cn2nc(-n3cccc3)c3c(C)cc(C)nc32)c1 | 0 | 54.9 | 0 | 0 | 0 | 0
Cc1ccc(NC(=O)c2cc(S(=O)(=O)N3CCC4(CC3)OCCO4)ccc2F)cc1 | 0 | 0 | 0 | 0 | 0 | 95.9
Cc1ccc(NC(=O)C2CCCN2C(=O)NC2CCCCC2)cc1F (stereo not given) | 0 | 0 | 0 | 0 | 0 | -
Cc1ccc(C(=O)/C=C/c2cc(Br)cc(Br)c2O)o1 | 0 | 66 | 0 | 0 | 94 | -
CCn1ccnc1CNC(=O)CC1C(=O)NCCN1Cc1ccc(OC)cc1OC (stereo not given) | 0 | 0 | 0 | 0 | 0 | -
COC(=O)N/N=C/c1cn(CCCOc2ccccc2)c2ccccc12 | 0 | 0 | 0 | 0 | 0 | 54
O=[N+]([O-])c1cc(/C=N/N/C(=N/c2ccccn2)c2ccccn2)ccc1O | 0 | 0 | 0 | 0 | 0 | 51.6
CCn1c(C)nc2cc(C(=O)N/N=C/c3cccc(O)c3O)ccc21 | 0 | 0 | 76 | 0 | 0 | 98
